{"source": "ChEMBL document CHEMBL5715960", "about": "“Epigenetic Co-Deregulation of EZH2/TET1 is a Senescence-Countering, Actionable Vulnerability in Triple-Negative Breast Cancer” (Theranostics, 2019)", "key": {"[1]": {"test_system": "SK-BR-3", "experiment": "Cytotoxicity against human SK-BR-3 cells at 0.5 to 2 uM for 2 days by Guava viacount assay", "type": "toxicity, cell-based", "settings": "sk-br-3, 48 h, dose 0.5-2 µM, time 2 day", "summary_of_the_method": "(§1)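 Cells plated at 2 × 10^4 (24-well) or 1 × 10^5 (12-well), exposed to a range of GSK343 concentrations for 2 days against DMSO solvent control; cell number and viability read by Guava ViaCount flow cytometry, relative to DMSO. Triplicate; mean ± SD.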"}, "[2]": {"test_system": "BT-474", "experiment": "Cytotoxicity against human BT-474 cells at 0.5 to 2 uM for 2 days by Guava viacount assay", "type": "toxicity, cell-based", "settings": "bt-474, 48 h, dose 0.5-2 µM, time 2 day", "summary_of_the_method": "as §1"}, "[3]": {"test_system": "MDA-MB-436", "experiment": "Antiproliferative activity against human MDA-MB-436 cells assessed as increase in cell death at 10 uM for 2 days by Guava viacount assay", "type": "functional, cell-based", "settings": "time 2.0 day", "summary_of_the_method": "as §1"}, "[4]": {"test_system": "MCF7", "experiment": "Cytotoxicity against human MCF7 cells assessed as increase in cell death at 10 uM for 2 days by Guava viacount assay", "type": "toxicity, cell-based", "settings": "mcf7, 48 h, time 2 day", "summary_of_the_method": "as §1"}, "[5]": {"test_system": "MDA-MB-436", "experiment": "Induction of cell cycle arrest in human MDA-MB-436 cells assessed as accumulation of cells at S phase measured at 2 uM by BrdU/PI staining based flow cytometric analysis (reference value: 39.5%)", "type": "functional"}, "[6]": {"test_system": "MCF7", "experiment": "Induction of cell cycle arrest in human MCF7 cells assessed as accumulation of cells at S phase measured at 2 uM by BrdU/PI staining based flow cytometric analysis (reference value: 27.7%)", "type": "functional"}, "[7]": {"test_system": "MDA-MB-436", "experiment": "Antiproliferative activity in human MDA-MB-436 cells assessed as increase in SA-beta-gal positive cells at 2 uM for 5 days by SA-beta-gal staining analysis", "type": "functional, cell-based", "settings": "time 5.0 day", "summary_of_the_method": "(§2)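 GSK343 2 µM or DMSO for 5 days, then chromogenic SA-β-gal staining and counting of positive cells. Triplicate; mean ± SD.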"}, "[8]": {"test_system": "MDA-MB-361", "experiment": "Antiproliferative activity in human MDA-MB-361 cells assessed as increase in SA-beta-gal positive cells at 2 uM for 5 days by SA-beta-gal staining analysis", "type": "toxicity, cell-based", "settings": "mda-mb-361, 120 h, time 5 day", "summary_of_the_method": "as §2"}, "[9]": {"test_system": "BT-474", "experiment": "Antiproliferative activity in human BT-474 cells assessed as increase in SA-beta-gal positive cells at 2 uM for 5 days by SA-beta-gal staining analysis", "type": "toxicity, cell-based", "settings": "bt-474, 120 h, time 5 day", "summary_of_the_method": "as §2"}, "[10]": {"test_system": "MCF7", "experiment": "Antiproliferative activity in human MCF7 cells assessed as increase in SA-beta-gal positive cells at 2 uM for 5 days by SA-beta-gal staining analysis", "type": "toxicity, cell-based", "settings": "mcf7, 120 h, time 5 day", "summary_of_the_method": "as §2"}, "[11]": {"test_system": "BT-474", "experiment": "Antiproliferative activity against human BT-474 cells assessed as increase in global H3K9me3 expression level by immunoblot analysis", "type": "toxicity, cell-based", "summary_of_the_method": "(§3)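 Cells exposed to GSK343 at 2 µM (standard level unless stated otherwise), lysed and immunoblotted; α-tubulin and total H3 as loading controls.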"}, "[12]": {"test_system": "MDA-MB-231", "experiment": "Antiproliferative activity against human MDA-MB-231 cells assessed as downregulation of cyclin A by immunoblot analysis", "type": "functional, cell-based", "summary_of_the_method": "as §3"}, "[13]": {"test_system": "MDA-MB-436", "experiment": "Upregulation of CDKN1A gene in human MDA-MB-436 cells at 2 uM by qRT-PCR analysis", "type": "functional, cell-based", "summary_of_the_method": "(§4)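 Relative transcript levels measured by qRT-PCR in cells treated with 2 µM inhibitor, normalised to DMSO-treated control cells. Triplicate experiments unless stated otherwise; mean ± SD reported; unpaired two-tailed Student's t-test at p < 0.05.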"}, "[14]": {"test_system": "BT-474", "experiment": "Upregulation of CDKN1A gene in human BT-474 cells at 2 uM by qRT-PCR analysis", "type": "functional, cell-based", "summary_of_the_method": "as §4"}, "[15]": {"test_system": "MDA-MB-231", "experiment": "Effect on human MDA-MB-231 cells assessed as increase in TET1 transcription by qRT-PCR analysis", "type": "functional, cell-based", "summary_of_the_method": "(§5)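 qRT-PCR of TET1, TET2 and TET3 transcripts in breast cancer cells exposed to GSK343 (2 µM unless otherwise indicated), shown relative to DMSO-treated cells. Mean ± SD, triplicate unless stated.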"}, "[16]": {"test_system": "MCF7", "experiment": "Effect on human MCF7 cells assessed as increase in TET1 transcription by qRT-PCR analysis", "type": "functional, cell-based", "summary_of_the_method": "as §5"}, "[17]": {"test_system": "BT-474", "experiment": "Effect on human BT-474 cells assessed as increase in TET2 transcription by qRT-PCR analysis", "type": "functional, cell-based", "summary_of_the_method": "as §5"}, "[18]": {"test_system": "MDA-MB-436", "experiment": "Downregulation of EZH2 in human MDA-MB-436 cells at 2 uM for 2 days by immunoblot analysis", "type": "functional, cell-based", "settings": "time 2.0 day"}, "[19]": {"test_system": "MDA-MB-231", "experiment": "Effect on […] in human MDA-MB-231 cells assessed as repression in TET1 promoter EZH2 by ChiP-qPCR analysis", "type": "functional, cell-based", "summary_of_the_method": "(§6)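 Cells treated with GSK343 or DMSO; chromatin immunoprecipitated with anti-EZH2 or anti-H3K27me3 antibody and quantified by qPCR with primers for the TET1 promoter; input as internal control, IgG as negative control.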"}, "[20]": {"test_system": "MDA-MB-231", "experiment": "Effect on […] in human MDA-MB-231 cells assessed as repression in TET1 promoter H3K27me3 by ChiP-qPCR analysis", "type": "functional, cell-based", "summary_of_the_method": "as §6"}, "[21]": {"test_system": "MDA-MB-231", "experiment": "Effect on human MDA-MB-231 cells expressing shTET1 assessed as increase in p53 cascade by immunoblot analysis", "type": "functional, cell-based"}, "[22]": {"test_system": "MDA-MB-231", "experiment": "Effect on human MDA-MB-231 cells assessed as apoptotic phenotype by measuring increase in BIM expression level at 2 uM in presence of adriamycin by immunoblot analysis", "type": "functional, cell-based", "summary_of_the_method": "(§7)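 Immunoblot of cell lysates after 0.05 µg/ml adriamycin alone, with 2 µM GSK343, or DMSO. α-Tubulin and total H3 used as loading controls.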"}, "[23]": {"test_system": "MDA-MB-436", "experiment": "Effect on human MDA-MB-436 cells assessed as apoptotic phenotype by measuring increase in BIM expression level at 2 uM in presence of adriamycin by immunoblot analysis", "type": "functional, cell-based", "summary_of_the_method": "as §7"}, "[24]": {"test_system": "MDA-MB-231", "experiment": "Induction of apoptosis in human MDA-MB-231 cells assessed as increase in accumulation of cells at G1 phase in presence of adriamycin by BrdU/PI-based cell cycle analysis", "type": "functional", "summary_of_the_method": "(§8)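 Cell cycle by BrdU/PI staining and flow cytometry, giving G1, S and G2 fractions. Cells received 0.005 µg/ml adriamycin with or without 2 µM GSK343, or DMSO. Mean ± SD.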"}, "[25]": {"test_system": "MDA-MB-231", "experiment": "Induction of apoptosis in human MDA-MB-231 cells assessed as decrease in accumulation of cells at S phase in presence of adriamycin by BrdU/PI-based cell cycle analysis", "type": "functional", "summary_of_the_method": "as §8"}, "[26]": {"test_system": "MDA-MB-231", "experiment": "In vivo activation of p53 expression in Crl:NU-Foxn1-nu/nu mouse xenografted with human MDA-MB-231 cells at 5 mg/kg, ip in presence of adriamycin treated for 21 days", "type": "functional, organism-based", "settings": "time 21.0 day"}, "[27]": {"test_system": "MDA-MB-436", "experiment": "Antitumor activity against human MDA-MB-436 cells xenografted in Crl:NU-Foxn1-nu/nu mouse assessed as reduction in tumor administered at 5 mg/kg, ip in presence of adriamycin treated for 21 days", "type": "functional, organism-based", "settings": "time 21.0 day"}, "[28]": {"test_system": "MDA-MB-231", "experiment": "Effect on human MDA-MB-231 cells assessed as increase in TET1 mRNA level by qRT-PCR analysis"}, "[29]": {"test_system": "MDA-MB-436", "experiment": "Effect on human MDA-MB-436 cells assessed as increase in TET1 mRNA level by qRT-PCR analysis"}}, "note": "Activity calls are given as the source filed them. The calls are words filed in the database; no cut-off is given here."}
{"smiles": "CCCc1cc(C)[nH]c(=O)c1CNC(=O)c1cc(-c2ccnc(N3CCN(C)CC3)c2)cc2c1cnn2C(C)C", "values": [{"measurement": "Activity", "setting": "[1]", "value": "Non-Toxic"}, {"measurement": "Activity", "setting": "[2]", "value": "Non-Toxic"}, {"measurement": "Activity", "setting": "[3]", "value": "Active"}, {"measurement": "Activity", "setting": "[4]", "value": "Non-Toxic"}, {"measurement": "Activity", "setting": "[5]", "value": 15.2, "unit": "%"}, {"measurement": "Activity", "setting": "[6]", "value": 22.8, "unit": "%"}, {"measurement": "Activity", "setting": "[7]", "value": "Active"}, {"measurement": "Activity", "setting": "[8]", "value": "Non-Toxic"}, {"measurement": "Activity", "setting": "[9]", "value": "Non-Toxic"}, {"measurement": "Activity", "setting": "[10]", "value": "Non-Toxic"}, {"measurement": "Activity", "setting": "[11]", "value": "Non-Toxic"}, {"measurement": "Activity", "setting": "[12]", "value": "Active"}, {"measurement": "Activity", "setting": "[13]", "value": "Active"}, {"measurement": "Activity", "setting": "[14]", "value": "inactive"}, {"measurement": "Activity", "setting": "[15]", "value": "Active"}, {"measurement": "Activity", "setting": "[16]", "value": "inactive"}, {"measurement": "Activity", "setting": "[17]", "value": "inactive"}, {"measurement": "Activity", "setting": "[18]", "value": "Active"}, {"measurement": "Activity", "setting": "[19]", "value": "Active"}, {"measurement": "Activity", "setting": "[20]", "value": "Active"}, {"measurement": "Activity", "setting": "[21]", "value": "inactive"}, {"measurement": "Activity", "setting": "[22]", "value": "Active"}, {"measurement": "Activity", "setting": "[23]", "value": "Active"}, {"measurement": "Activity", "setting": "[24]", "value": "Active"}, {"measurement": "Activity", "setting": "[25]", "value": "Active"}, {"measurement": "Activity", "setting": "[26]", "value": "Active"}, {"measurement": "Activity", "setting": "[27]", "value": "Active"}, {"measurement": "Activity", "setting": "[28]", "value": "Active"}, {"measurement": "Activity", "setting": "[29]", "value": "Active"}]}
